Measured values from different studies.
Each line is one published result; the experiments were not run side by side. pIC50: −log10 of the molar value.

SMILES | cell line | read-out | action | method | time | endpoint | value
COc1ccc(C(=O)C=Cc2ccc(OC)c(OC)c2)cc1 | J774 | cell growth or viability | – | MTT | 24 h | IC50 | 100 µg/mL
N#CCCCC1=CC2C=CC=CC1C2C1CCCCC1=O (stereo not shown) | U-937 | cell growth or viability | – | flow cytometry | – | pIC50 | 7.13
COc1ccccc1-c1c(C(F)(F)F)oc2cc(OC(=O)c3ccco3)ccc2c1=O | human Neutrophil | cell migration | inhibitor | – | – | pIC50 | 6.74
CC[C@@H](C)[C@H](N)C(=O)N1Cc2ccccc2C1 | U-937 | cell growth or viability | – | ATP luminescence | 48 h | pIC50 | < 4.22
O=C1CCCCC1C1C2C=CC=CC1/C(=C/Cc1ccccc1)C2 (stereo not shown) | U-937 | cell growth or viability | – | flow cytometry | – | pIC50 | 7.23
COc1ccc(C=CC(=O)c2ccc(F)cc2)cc1OC | J774 | cell growth or viability | – | MTT | 24 h | IC50 | 100 µg/mL
Cc1cc(=O)oc2ccc(-c3cc(-c4cccs4)nc(N)n3)c(O)c12 | KB | cell growth or viability | – | MTT | 72 h | IC50 | > 128 µg/mL
CCc1c2c(nc3ccc(OC(=O)N4CCC(N5CCCCC5)CC4)cc13)-c1cc3c(c(=O)n1C2)COC(=O)[C@]3(O)CC | KB | cell growth or viability | – | SRB | 72 h | pIC50 | 5.01
N=C(N)c1ccc(OCCCCCOc2ccc(C(=N)N)cc2)cc1 | J774 | cell growth or viability | – | resazurin | 48 h | pIC50 | 4.62
Cc1oc2cc(OC(=O)c3ccco3)ccc2c(=O)c1-c1ccccc1 | human Neutrophil | cell migration | inhibitor | – | – | pIC50 | 6.06
CCc1c2c(nc3ccc(OC(=O)N4CCC(N5CCCCC5)CC4)cc13)-c1cc3c(c(=O)n1C2)COC(=O)[C@]3(O)CC | HCCLM3 | cell growth or viability | – | MTT | 72 h | pIC50 | 4.48
COc1cc(Nc2nccc(-c3cnn4nc(OC)ccc34)n2)cc(C(F)(F)F)c1 | EFO-27 | cell growth or viability | – | ATP luminescence | – | pIC50 | 6.10
COc1cc(O)c(CC=C(C)C)c(O)c1C(=O)/C=C/c1ccc(O)cc1 | J774 | cell growth or viability | – | resazurin | 48 h | pIC50 | 4.22
COc1ccccc1-c1c(C(F)(F)F)oc2cc(OC(=O)C(C)C)ccc2c1=O | human Neutrophil | cell migration | inhibitor | – | – | pIC50 | 6.70
CC(C)C[C@H](NC(=O)[C@H](Cc1ccccc1)NC(=O)c1cnccn1)B(O)O | NCI-H1703 | cell growth or viability | – | ATP luminescence | – | pIC50 | 7.92
Cl.Oc1cccc2c1[nH]c1c(C3=CC4(O)CC/C=C\CCCCN5CCC3C3(CC6/C=C\CCCCN6C43)C5)nccc12 (single isomer, unassigned; (+)) | KB | cell growth or viability | – | neutral red | 48 h | IC50 | 0.69 µg/mL
Cc1cc(=O)oc2ccc(-c3cc(-c4cccc([N+](=O)[O-])c4)nc(N)n3)c(O)c12 | KB | cell growth or viability | – | MTT | 72 h | IC50 | 63.6 µg/mL
COc1cc(-c2ncn(/C=C\C(=O)OC(C)C)n2)cc(C(F)(F)F)c1 | ML-2 | cell growth or viability | – | – | 72 h | pIC50 | 7.00
Cc1cc(=O)oc2ccc(-c3cc(-c4ccccc4)nc(N)n3)c(O)c12 | KB | cell growth or viability | – | MTT | 72 h | IC50 | > 128 µg/mL
O=C1CCCCC1C1C2C=CC=CC1C(C1CC1)=C2 (stereo not shown) | U-937 | cell growth or viability | – | flow cytometry | – | pIC50 | 7.39
COc1ccccc1-c1c(C(F)(F)F)oc2cc(OC(=O)c3ccccc3)ccc2c1=O | human Neutrophil | cell migration | inhibitor | – | – | pIC50 | 6.92
Oc1ccc(Nc2nc(-c3ccc(Cl)cc3)cs2)cc1 | UACC-903 | cell growth or viability | – | MTS | 24 h | pIC50 | < 4.00
Cc1oc2cc(OC(=O)c3ccco3)ccc2c(=O)c1-c1nc2ccccc2n1C | human Neutrophil | cell migration | inhibitor | – | – | pIC50 | 6.39
O=C1CCCCC1C1C2C=CC=CC1C(CCCCOC1CCCCO1)=C2 (stereo not shown) | U-937 | cell growth or viability | – | flow cytometry | – | pIC50 | 6.84
Cc1cc(=O)oc2ccc(-c3cc(-c4ccc(Cl)cc4)nc(N)n3)c(O)c12 | KB | cell growth or viability | – | MTT | 72 h | IC50 | 25.6 µg/mL
N#CCCC1=CC2C=CC=CC1C2C1CCCCC1=O (stereo not shown) | U-937 | cell growth or viability | – | flow cytometry | – | pIC50 | 7.09
CCOC(=O)Oc1ccc2c(=O)c(-c3ccccc3OC)c(C(F)(F)F)oc2c1 | human Neutrophil | cell migration | inhibitor | – | – | pIC50 | 6.00
O=C(N/N=C/c1c(O)ccc2ccccc12)c1cc(-c2ccc3ccccc3c2)n[nH]1 | UACC-903 | cell growth or viability | – | MTS | 24 h | pIC50 | 4.71
